{"source": "ChEMBL document CHEMBL4118021", "about": "“Studies of TAK1-centered polypharmacology with novel covalent TAK1 inhibitors” (Bioorg Med Chem, 2017)", "key": {"[1]": {"target": "Serine/threonine-protein kinase 36 (Homo sapiens) (UniProt Q9NRP7)", "sequence (Q9NRP7 whole entry, the tested form may be a part)": "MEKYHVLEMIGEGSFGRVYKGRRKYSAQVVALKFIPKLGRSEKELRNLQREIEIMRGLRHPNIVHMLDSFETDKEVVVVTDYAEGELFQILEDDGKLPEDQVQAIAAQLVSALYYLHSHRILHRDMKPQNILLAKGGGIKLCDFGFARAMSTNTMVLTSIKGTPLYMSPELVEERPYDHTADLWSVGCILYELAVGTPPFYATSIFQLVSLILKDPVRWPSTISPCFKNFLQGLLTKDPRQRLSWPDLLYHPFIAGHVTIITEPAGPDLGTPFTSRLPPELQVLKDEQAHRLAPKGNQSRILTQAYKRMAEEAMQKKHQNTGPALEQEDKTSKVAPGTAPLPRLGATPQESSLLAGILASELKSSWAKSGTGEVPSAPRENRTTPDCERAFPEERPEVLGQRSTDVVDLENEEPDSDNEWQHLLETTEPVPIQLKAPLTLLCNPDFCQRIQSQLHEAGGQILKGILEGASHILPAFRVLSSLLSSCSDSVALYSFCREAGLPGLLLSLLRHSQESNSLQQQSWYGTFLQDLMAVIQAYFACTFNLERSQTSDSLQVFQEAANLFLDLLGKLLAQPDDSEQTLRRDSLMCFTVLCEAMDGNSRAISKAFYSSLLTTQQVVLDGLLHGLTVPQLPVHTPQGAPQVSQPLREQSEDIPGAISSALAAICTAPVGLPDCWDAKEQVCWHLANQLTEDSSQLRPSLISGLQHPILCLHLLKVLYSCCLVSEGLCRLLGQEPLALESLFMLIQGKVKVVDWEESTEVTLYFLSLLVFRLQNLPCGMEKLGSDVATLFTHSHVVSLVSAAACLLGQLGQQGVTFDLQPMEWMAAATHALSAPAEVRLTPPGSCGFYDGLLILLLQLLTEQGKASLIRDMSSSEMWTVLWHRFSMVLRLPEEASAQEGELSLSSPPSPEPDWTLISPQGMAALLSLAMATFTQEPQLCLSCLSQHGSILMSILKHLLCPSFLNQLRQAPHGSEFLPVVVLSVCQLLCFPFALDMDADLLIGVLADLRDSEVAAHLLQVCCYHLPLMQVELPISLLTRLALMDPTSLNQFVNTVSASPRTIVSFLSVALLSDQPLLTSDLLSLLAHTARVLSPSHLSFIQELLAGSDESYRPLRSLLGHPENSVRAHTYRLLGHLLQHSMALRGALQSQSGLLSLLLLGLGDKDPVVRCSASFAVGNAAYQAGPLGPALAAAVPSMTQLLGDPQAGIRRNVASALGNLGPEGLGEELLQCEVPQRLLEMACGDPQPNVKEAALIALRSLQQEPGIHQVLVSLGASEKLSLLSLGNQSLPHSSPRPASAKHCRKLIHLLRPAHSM", "assay": "Inhibition of human STK36 (1 to 271 residues) expressed in bacterial expression system assessed as enzyme activity at 1 uM by KINOMEScan assay relative to control", "set-up": "scale not given: the % may be the effect or the level left", "summary_of_the_method": "(§1)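 In vitro ATP-site competition binding assay across a panel of 456 kinases, with compound tested at 1 and 10 μM.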"}, "[2]": {"target": "T1, Dual specificity mitogen-activated protein kinase kinase 3 (Homo sapiens) (UniProt P46734)", "T1 sequence (whole entry)": "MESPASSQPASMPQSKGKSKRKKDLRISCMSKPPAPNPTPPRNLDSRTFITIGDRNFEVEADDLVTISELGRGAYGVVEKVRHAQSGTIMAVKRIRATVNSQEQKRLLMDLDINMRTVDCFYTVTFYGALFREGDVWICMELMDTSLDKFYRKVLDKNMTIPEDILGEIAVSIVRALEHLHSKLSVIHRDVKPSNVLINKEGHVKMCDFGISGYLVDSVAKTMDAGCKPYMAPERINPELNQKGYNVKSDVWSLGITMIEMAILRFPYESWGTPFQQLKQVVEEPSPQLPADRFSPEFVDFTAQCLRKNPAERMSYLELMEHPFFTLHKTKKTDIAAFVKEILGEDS", "assay": "Inhibition of full length human MEK3 (1 to 318 residues) expressed in mammalian expression system assessed as enzyme activity at 1 uM by KINOMEScan assay relative to control", "set-up": "scale not given: the % may be the effect or the level left", "summary_of_the_method": "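In vitro ATP-site competition binding assay (KinomeScan) across a panel of 456 kinases. Compound was tested at 1 and 10 μM. The read-out is the binding inhibition score relative to control.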"}, "[3]": {"target": "Phosphatidylinositol 4-phosphate 3-kinase C2 domain-containing subunit beta (Homo sapiens) (UniProt O00750)", "assay": "Inhibition of PIK3C2B in human SKCO1 cells at 1 uM after 4 hrs using biotin labeled VIFKCGDDLRQDMLTLQMIR probe by mass-spectrometric analysis relative to control", "assay_type": "cell-based"}, "[4]": {"target": "Platelet-derived growth factor receptor beta (Homo sapiens) (UniProt P09619)", "sequence (P09619 whole entry, the tested form may be a part)": "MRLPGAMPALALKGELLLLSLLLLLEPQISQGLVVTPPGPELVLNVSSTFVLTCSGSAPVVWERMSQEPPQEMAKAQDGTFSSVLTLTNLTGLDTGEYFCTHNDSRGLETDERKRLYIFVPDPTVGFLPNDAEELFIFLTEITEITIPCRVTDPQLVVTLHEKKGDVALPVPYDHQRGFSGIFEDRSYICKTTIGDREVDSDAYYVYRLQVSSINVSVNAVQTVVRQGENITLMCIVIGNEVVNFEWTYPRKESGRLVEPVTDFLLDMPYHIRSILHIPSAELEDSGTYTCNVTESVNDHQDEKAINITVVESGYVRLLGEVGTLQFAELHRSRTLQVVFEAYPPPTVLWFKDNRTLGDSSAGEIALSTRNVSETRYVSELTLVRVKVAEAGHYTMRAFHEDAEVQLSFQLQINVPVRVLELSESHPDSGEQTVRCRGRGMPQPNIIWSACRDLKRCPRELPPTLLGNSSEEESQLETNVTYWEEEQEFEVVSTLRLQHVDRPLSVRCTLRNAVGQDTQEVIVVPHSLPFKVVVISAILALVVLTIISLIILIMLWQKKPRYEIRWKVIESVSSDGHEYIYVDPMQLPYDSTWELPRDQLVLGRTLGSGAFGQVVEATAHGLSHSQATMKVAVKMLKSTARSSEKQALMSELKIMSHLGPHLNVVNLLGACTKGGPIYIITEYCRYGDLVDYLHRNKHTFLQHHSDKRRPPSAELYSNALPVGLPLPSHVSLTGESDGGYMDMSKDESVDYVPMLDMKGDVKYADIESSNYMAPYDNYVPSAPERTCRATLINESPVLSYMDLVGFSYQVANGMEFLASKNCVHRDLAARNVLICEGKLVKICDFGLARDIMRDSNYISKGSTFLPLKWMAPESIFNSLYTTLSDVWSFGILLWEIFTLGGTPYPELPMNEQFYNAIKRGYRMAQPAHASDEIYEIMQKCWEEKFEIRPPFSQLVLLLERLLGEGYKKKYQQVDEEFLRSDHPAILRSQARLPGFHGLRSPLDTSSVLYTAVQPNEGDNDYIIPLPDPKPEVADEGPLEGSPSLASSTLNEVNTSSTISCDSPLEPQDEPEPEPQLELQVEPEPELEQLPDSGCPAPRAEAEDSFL", "assay": "Inhibition of human PDGFRB (582 to 1009 residues) expressed in bacterial expression system assessed as enzyme activity at 10 uM by KINOMEScan assay relative to control", "set-up": "scale not given: the % may be the effect or the level left", "summary_of_the_method": "as §1"}, "[5]": {"target": "Opioid growth factor receptor (Homo sapiens) (UniProt Q9NZT2)", "assay": "Binding affinity to OGFR in human NCI-H23 cells at 1 uM by mass spectrometry based pull down assay", "assay_type": "cell-based"}, "[6]": {"target": "Small COPII coat GTPase SAR1A (Homo sapiens) (UniProt Q9NR31)", "sequence (Q9NR31 whole entry)": "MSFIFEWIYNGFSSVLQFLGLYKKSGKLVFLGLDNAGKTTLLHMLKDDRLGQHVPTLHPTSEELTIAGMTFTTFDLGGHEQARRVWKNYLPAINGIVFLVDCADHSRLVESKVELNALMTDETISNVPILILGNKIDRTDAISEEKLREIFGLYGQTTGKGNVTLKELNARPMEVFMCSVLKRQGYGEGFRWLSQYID", "assay": "Binding affinity to SAR1A in human NCI-H23 cells at 1 uM by mass spectrometry based pull down assay", "assay_type": "cell-based"}, "[7]": {"target": "Proteasome activator complex subunit 1 (Homo sapiens) (UniProt Q06323)", "sequence (Q06323 whole entry, one chain of several)": "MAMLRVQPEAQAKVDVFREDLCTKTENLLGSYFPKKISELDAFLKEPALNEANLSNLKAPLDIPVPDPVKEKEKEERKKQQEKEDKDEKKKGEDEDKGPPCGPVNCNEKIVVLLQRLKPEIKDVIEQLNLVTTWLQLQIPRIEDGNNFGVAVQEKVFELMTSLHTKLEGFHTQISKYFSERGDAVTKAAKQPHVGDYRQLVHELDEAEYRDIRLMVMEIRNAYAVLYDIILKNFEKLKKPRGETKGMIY", "assay": "Binding affinity to PSME1 in human NCI-H23 cells at 1 uM by mass spectrometry based pull down assay", "assay_type": "cell-based"}, "[8]": {"target": "Deaminated glutathione amidase (Homo sapiens) (UniProt Q86X76)", "sequence (Q86X76 whole entry)": "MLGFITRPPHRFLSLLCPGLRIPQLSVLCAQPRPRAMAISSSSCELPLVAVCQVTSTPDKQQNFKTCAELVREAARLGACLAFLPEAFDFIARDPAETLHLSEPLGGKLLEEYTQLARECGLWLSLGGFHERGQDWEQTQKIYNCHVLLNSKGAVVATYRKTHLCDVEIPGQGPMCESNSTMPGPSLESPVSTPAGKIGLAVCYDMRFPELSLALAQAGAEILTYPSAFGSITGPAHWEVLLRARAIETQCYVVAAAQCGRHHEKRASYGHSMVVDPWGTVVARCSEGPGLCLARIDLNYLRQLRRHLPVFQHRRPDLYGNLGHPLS", "assay": "Binding affinity to NIT1 in human NCI-H358 cells at 1 uM by mass spectrometry based pull down assay", "assay_type": "cell-based"}, "[9]": {"target": "T2, Mitogen-activated protein kinase kinase kinase 7 (Homo sapiens) (UniProt O43318)", "T2 sequence (whole entry)": "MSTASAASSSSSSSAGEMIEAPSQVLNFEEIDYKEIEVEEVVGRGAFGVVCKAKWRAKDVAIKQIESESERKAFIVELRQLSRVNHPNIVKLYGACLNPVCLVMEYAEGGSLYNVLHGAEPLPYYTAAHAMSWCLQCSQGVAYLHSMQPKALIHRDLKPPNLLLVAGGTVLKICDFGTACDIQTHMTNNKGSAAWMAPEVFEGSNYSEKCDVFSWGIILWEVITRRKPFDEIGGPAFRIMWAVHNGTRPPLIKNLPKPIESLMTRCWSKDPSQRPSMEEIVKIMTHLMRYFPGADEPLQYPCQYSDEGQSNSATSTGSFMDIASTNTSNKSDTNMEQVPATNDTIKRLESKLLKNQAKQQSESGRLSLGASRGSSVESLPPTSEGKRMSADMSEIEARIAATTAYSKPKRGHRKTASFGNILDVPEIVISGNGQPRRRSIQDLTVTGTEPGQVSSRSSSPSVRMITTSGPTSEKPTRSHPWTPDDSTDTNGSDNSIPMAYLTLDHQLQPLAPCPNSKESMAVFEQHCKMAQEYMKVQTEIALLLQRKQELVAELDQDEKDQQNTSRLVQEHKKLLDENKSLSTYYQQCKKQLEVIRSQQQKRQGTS", "assay": "Binding affinity to MAP3K7 in human NCI-H358 cells at 1 uM by mass spectrometry based pull down assay", "assay_type": "cell-based"}, "[10]": {"target": "Signal recognition particle 19 kDa protein (Homo sapiens) (UniProt P09132)", "assay": "Binding affinity to SRP19 in human NCI-H23 cells at 1 uM by mass spectrometry based pull down assay", "assay_type": "cell-based"}, "[11]": {"target": "80S Ribosome (Homo sapiens) (UniProt P08865+P42677+P62753+P15880+P23396+P61247+P62701+P22090+P46782+P62081+P62241+P46781+P46783+P62280+P25398+P62277+P62263+P62841+P62244+P62249+P08708+P62269+P39019+P60866+P63220+P62266+P62847+P62851+P62854+P62979+P62857+P62273+P62861+P39023+P36578+P46777+Q02878+P18124+P62424+P62917+P32969+P27635+P62906+P62913+P30050+P26373+P40429+P50914+P61313+P18621+Q07020+Q02543+P84098+P46778+P35268+P62829+P62750+P83731+P61254+P61353+P46776+P46779+P47914+P62888+P62899+P62910+P49207+P42766+P18077+Q9Y3U8+P83881+P61927+P61513+P63173+P62891+P62945+P05388+P05386)", "assay": "Binding affinity to RPL19 in human NCI-H358 cells at 1 uM by mass spectrometry based pull down assay", "assay_type": "cell-based"}, "[12]": {"target": "Dual specificity mitogen-activated protein kinase kinase 1 (Homo sapiens) (UniProt Q02750)", "assay": "Binding affinity to MAP2K1 in human NCI-H23 cells at 1 uM by mass spectrometry based pull down assay", "assay_type": "cell-based"}, "[13]": {"target": "Cancer-related nucleoside-triphosphatase (Homo sapiens) (UniProt Q9BSD7)", "sequence (Q9BSD7 whole entry)": "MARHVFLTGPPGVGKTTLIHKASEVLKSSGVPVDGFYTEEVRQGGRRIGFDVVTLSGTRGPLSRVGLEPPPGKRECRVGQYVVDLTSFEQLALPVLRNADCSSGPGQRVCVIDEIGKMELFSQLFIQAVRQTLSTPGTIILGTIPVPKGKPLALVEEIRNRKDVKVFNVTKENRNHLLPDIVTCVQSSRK", "assay": "Binding affinity to NTPCR in human NCI-H358 cells at 1 uM by mass spectrometry based pull down assay", "assay_type": "cell-based"}, "[14]": {"target": "Tropomyosin alpha-1 chain (Homo sapiens) (UniProt P09493)", "sequence (P09493 whole entry)": "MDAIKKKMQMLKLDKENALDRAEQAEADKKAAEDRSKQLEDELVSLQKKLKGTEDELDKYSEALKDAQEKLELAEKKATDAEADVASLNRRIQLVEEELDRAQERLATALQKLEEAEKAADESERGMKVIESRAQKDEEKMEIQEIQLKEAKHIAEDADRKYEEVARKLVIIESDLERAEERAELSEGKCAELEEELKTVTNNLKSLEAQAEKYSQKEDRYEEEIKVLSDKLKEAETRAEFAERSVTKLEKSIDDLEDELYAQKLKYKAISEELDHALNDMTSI", "assay": "Binding affinity to TPM1 in human NCI-H358 cells at 1 uM by mass spectrometry based pull down assay", "assay_type": "cell-based"}, "[15]": {"target": "Serine/threonine-protein phosphatase PP1-alpha catalytic subunit (Homo sapiens) (UniProt P62136)", "sequence (P62136 whole entry)": "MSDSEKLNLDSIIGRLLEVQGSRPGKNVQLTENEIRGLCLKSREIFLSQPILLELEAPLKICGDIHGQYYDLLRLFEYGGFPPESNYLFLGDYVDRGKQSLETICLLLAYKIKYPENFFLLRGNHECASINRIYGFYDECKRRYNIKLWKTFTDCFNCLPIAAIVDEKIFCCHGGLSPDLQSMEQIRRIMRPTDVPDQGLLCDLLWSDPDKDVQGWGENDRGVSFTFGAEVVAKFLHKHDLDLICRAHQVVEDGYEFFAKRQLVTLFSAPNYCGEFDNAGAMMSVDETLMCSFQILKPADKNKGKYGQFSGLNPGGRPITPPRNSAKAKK", "assay": "Binding affinity to PPP1CA in human NCI-H23 cells at 1 uM by mass spectrometry based pull down assay", "assay_type": "cell-based"}, "[16]": {"target": "Phosphatidylinositol 3-kinase catalytic subunit type 3 (Homo sapiens) (UniProt Q8NEB9)", "sequence (Q8NEB9 whole entry)": "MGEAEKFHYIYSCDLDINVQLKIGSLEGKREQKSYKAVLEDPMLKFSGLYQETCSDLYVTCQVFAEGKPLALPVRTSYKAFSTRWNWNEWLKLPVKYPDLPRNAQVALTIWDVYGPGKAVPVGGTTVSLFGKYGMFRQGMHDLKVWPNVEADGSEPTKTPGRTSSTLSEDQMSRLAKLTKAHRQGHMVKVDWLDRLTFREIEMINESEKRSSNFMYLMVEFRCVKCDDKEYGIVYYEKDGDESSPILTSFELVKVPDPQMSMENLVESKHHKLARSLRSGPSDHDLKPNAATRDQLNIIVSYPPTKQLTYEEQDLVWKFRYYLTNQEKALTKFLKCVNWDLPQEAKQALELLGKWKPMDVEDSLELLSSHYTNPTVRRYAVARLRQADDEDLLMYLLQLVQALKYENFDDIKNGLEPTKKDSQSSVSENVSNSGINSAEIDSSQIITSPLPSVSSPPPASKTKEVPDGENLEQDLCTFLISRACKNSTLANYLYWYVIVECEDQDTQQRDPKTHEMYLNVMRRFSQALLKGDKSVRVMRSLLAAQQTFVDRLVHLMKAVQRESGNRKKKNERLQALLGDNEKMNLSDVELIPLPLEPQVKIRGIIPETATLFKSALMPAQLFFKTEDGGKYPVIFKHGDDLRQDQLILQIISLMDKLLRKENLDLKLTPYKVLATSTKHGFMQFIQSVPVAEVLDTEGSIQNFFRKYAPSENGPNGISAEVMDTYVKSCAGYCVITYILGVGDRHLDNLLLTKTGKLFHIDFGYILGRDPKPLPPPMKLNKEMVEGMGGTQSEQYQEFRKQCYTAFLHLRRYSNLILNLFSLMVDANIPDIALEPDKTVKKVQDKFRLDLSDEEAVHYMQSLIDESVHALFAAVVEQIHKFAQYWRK", "assay": "Binding affinity to PIK3C3 in human NCI-H23 cells at 1 uM by mass spectrometry based pull down assay", "assay_type": "cell-based"}}, "note": "Active and inactive are the calls of the source. The calls are words filed in the database; no cut-off is given here."}
{"molecule": "COc1cc(O)c2c(c1)/C=C/C[C@H](O)[C@H](O)C(=O)/C=C\\C[C@H](C)OC2=O", "values": [{"measurement": "Activity", "setting": "[1]", "result": 7.1, "unit": "%"}, {"measurement": "Activity", "setting": "[2]", "result": 22, "unit": "%"}, {"measurement": "inhibition", "setting": "[3]", "result": 8.3, "unit": "%"}, {"measurement": "Activity", "setting": "[4]", "result": 0.05, "unit": "%"}]}
{"molecule": "C=CC(=O)Nc1ccccc1Nc1nc(Nc2ccc(N3CCN(CCOCCOCCOCCNC(=O)CCCC[C@@H]4SC[C@@H]5NC(=O)N[C@@H]54)CC3)cc2)ncc1Cl", "values": [{"measurement": "Activity", "setting": "[5]", "result": "Active"}, {"measurement": "Activity", "setting": "[6]", "result": "Active"}, {"measurement": "Activity", "setting": "[7]", "result": "Active"}, {"measurement": "Activity", "setting": "[8]", "result": "Active"}, {"measurement": "Activity", "setting": "[9]", "result": "Active"}, {"measurement": "Activity", "setting": "[10]", "result": "Active"}, {"measurement": "Activity", "setting": "[11]", "result": "Active"}, {"measurement": "Activity", "setting": "[12]", "result": "Active"}, {"measurement": "Activity", "setting": "[13]", "result": "Active"}, {"measurement": "Activity", "setting": "[14]", "result": "Active"}, {"measurement": "Activity", "setting": "[15]", "result": "Active"}, {"measurement": "Activity", "setting": "[16]", "result": "Active"}]}
